Assay results published in ChEMBL document CHEMBL3045489, “Synthesis, fungicidal activity, and QSAR of a series of 2-dichlorophenyl-3-triazolylpropyl ethers” (J Agric Food Chem, 2000).
Values after ≈ are worked out from the molar mass of the structure shown. Active and inactive are the calls of the source. The calls are words filed in the database; no cut-off is given here.

Experiments:
Fusarium graminearum = assay: Antifungal activity against Fusarium graminearum assessed as inhibition of radial growth on potato dextrose; format: functional, organism-based
Summary of the method: (§1)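 Radial growth inhibition on potato dextrose or Czapek agar across 100-0.1 mg L-1. ED50 calculated for each compound.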

Cercospora beticola = assay: Antifungal activity against Cercospora beticola assessed as inhibition of radial growth on potato dextrose; format: functional, organism-based; summary of the method: as §1
Pyrenophora teres = assay: Antifungal activity against Pyrenophora teres assessed as inhibition of radial growth on potato dextrose; format: functional, organism-based
[1] = target: T1, Lanosterol 14-alpha demethylase (Mycosarcoma maydis, UniProt P49602); assay: Inhibition of 14alpha-demethylase Ustilago maydis ATCC 14826 assessed as reduction in 14alpha-methylfecosterol; conditions: read-out: I50 (converted)
T1 sequence (P49602 whole entry): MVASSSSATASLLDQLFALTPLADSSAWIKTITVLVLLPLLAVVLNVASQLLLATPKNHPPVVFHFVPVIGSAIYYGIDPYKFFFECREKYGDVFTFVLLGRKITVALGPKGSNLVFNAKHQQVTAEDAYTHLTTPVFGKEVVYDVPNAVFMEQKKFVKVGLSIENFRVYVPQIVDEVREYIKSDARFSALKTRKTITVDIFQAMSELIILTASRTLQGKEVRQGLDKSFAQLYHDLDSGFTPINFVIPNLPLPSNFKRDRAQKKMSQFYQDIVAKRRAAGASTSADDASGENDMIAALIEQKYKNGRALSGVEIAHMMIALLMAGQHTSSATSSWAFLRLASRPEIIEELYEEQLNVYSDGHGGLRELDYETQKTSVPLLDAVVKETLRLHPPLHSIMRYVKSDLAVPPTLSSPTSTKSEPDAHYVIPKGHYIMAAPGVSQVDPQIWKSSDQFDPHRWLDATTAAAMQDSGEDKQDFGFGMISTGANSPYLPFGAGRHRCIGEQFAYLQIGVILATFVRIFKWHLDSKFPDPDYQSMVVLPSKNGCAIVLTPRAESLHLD
Summary of the method: (§2)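 Actively growing broth cultures of U. maydis ATCC 14826 were incubated 18 h with increasing compound concentrations. Sterols were then extracted and analysed, and 14α-demethyl and 14α-methyl sterols quantified.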

[2] = target: T2, Lanosterol 14-alpha demethylase (Mycosarcoma maydis) (UniProt P49602); assay: Inhibition of 14alpha-demethylase Ustilago maydis ATCC 14826 assessed as reduction in 14alpha-methylfecosterol at 20 mg/ml (reference value: 0.4%); parameters: scale not given: the % may be the effect or the level left; summary of the method: as §2
T2 sequence (whole entry): T1 sequence (P49602 whole entry)

[3] = target: T2, Lanosterol 14-alpha demethylase (Mycosarcoma maydis); assay: Inhibition of 14alpha-demethylase Ustilago maydis ATCC 14826 assessed as reduction in ergosterol at 20 mg/ml (reference value: 61%); parameters: scale not given: the % may be the effect or the level left; summary of the method: as §2
Uromyces appendiculatus [4] = assay: Fungicidal activity against Uromyces appendiculatus inoculated in Phaseolus vulgaris placed in growth room after 24 hr incubation assessed as direct protection after 6 to 10 days; format: functional
Summary of the method: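 Bean plants grown at 22 ± 1 °C, 80 ± 10% RH. Compound in acetone/water (1:4 v/v) with Tween 20 (0.4 mg mL-1) was sprayed on leaves until moist at 100 to 0.001 mg L-1. One day later leaves were inoculated with U. appendiculatus uredospores (1 × 10^5 spores mL-1), held 24 h at 22 ± 2 °C and 100% RH, then moved to the growth room. Scored at 6, 8 and 10 days as MIC.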

[5] = target: T2, Lanosterol 14-alpha demethylase (Mycosarcoma maydis); assay: Inhibition of 14alpha-demethylase Ustilago maydis ATCC 14826 assessed as reduction in eburicol at 20 mg/ml (reference value: 3.4%); parameters: scale not given: the % may be the effect or the level left; summary of the method: as §2
Botrytis cinerea = assay: Antifungal activity against Botryotinia fuckelianaassessed as inhibition of radial growth on potato dextrose; format: functional, organism-based; summary of the method: as §1
[6] = target: T2, Lanosterol 14-alpha demethylase (Mycosarcoma maydis); assay: Inhibition of 14alpha-demethylase Ustilago maydis ATCC 14826 assessed as reduction in obtusifoliol at 20 mg/ml (reference value: 0.7%); parameters: scale not given: the % may be the effect or the level left; summary of the method: as §2
Podosphaera fuliginea [7] = assay: Fungicidal activity against Podosphaera fuliginea inoculated in […] placed in growth room after 24 hr incubation assessed as direct protection after 6 to 10 days; format: functional
Uromyces appendiculatus [8] = assay: Fungicidal activity against Uromyces appendiculatus inoculated in Phaseolus vulgaris placed in growth room after 24 hr incubation assessed as disease cure after 24 hr of inoculation; format: functional
Summary of the method: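 Bean rust curative test with the same plants, spray formulation (acetone/water 1:4 with Tween 20), 100 to 0.001 mg L-1 range and U. appendiculatus inoculum (1 × 10^5 spores mL-1). Compound applied 24 h after inoculation. Read-out expressed as MIC.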

Ustilago maydis [9] = assay: Antifungal activity against Ustilago maydis assessed as inhibition of radial growth on potato dextrose; format: functional, organism-based; conditions: Mycosarcoma maydis
Oculimacula yallundae = assay: Antifungal activity against Oculimacula yallundae assessed as inhibition of radial growth on potato dextrose; format: functional, organism-based; summary of the method: as §1
Bipolaris maydis = assay: Antifungal activity against Cochliobolus heterostrophus assessed as inhibition of radial growth on potato dextrose; format: functional, organism-based; summary of the method: as §1
Ustilago maydis [10] = assay: Antifungal activity against Ustilago maydis sporidia assessed as swollen, multicellular and branched sporidia at 0.25 to 50 mg/ml measured after 18 hr by light microscopy; format: functional, organism-based; conditions: Mycosarcoma maydis
Summary of the method: (§3)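 U. maydis sporidia grown in Coursen and Sisler broth and treated at 0.25 to 50 mg mL-1 for 18 h. Cell morphology and division examined by interference contrast (Nomarski) and fluorescence microscopy.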

Ustilago maydis [11] = assay: Antifungal activity against Ustilago maydis sporidia assessed as cell division at 0.25 to 50 mg/ml by light microscopy; format: functional, organism-based; conditions: Mycosarcoma maydis; summary of the method: as §3
Podosphaera fuliginea [12] = assay: Fungicidal activity against Podosphaera fuliginea inoculated in […] placed in growth room after 24 hr incubation assessed as disease cure after 24 hr of inoculation; format: functional

Structure (SMILES) | EC50 (Fusarium graminearum) | EC50 (Cercospora beticola) | EC50 (Pyrenophora teres) | IC50 [1] | Activity [2] | Activity [3] | MIC (Uromyces appendiculatus [4]) | Activity [5] | EC50 (Botrytis cinerea) | Activity [6] | MIC (Podosphaera fuliginea [7]) | MIC (Uromyces appendiculatus [8]) | EC50 (Ustilago maydis [9]) | EC50 (Oculimacula yallundae) | EC50 (Bipolaris maydis) | Activity (Ustilago maydis [10]) | Activity (Ustilago maydis [11]) | MIC (Podosphaera fuliginea [12])
C=CCOCC(Cn1cncn1)c1ccc(Cl)cc1Cl (racemic) | 8.5 µg/mL (≈ 27.2 µM) | 0.21 µg/mL (≈ 0.673 µM) | 1.4 µg/mL (≈ 4.48 µM) | 1730 nM | 8.8% | 5.1% | 200 µg/mL (≈ 641 µM) | 61.1% | 1.5 µg/mL (≈ 4.8 µM) | 20.6% | 30 µg/mL (≈ 96.1 µM) | 28 µg/mL (≈ 89.7 µM) | 0.22 µg/mL (≈ 0.705 µM) | 0.29 µg/mL (≈ 0.929 µM) | 0.16 µg/mL (≈ 0.512 µM) | – | – | –
FC(F)C(F)(F)OCC(Cn1cncn1)c1ccc(Cl)cc1Cl (stereo not drawn) [TETRACONAZOLE] | 4 µg/mL (≈ 10.7 µM) | 0.12 µg/mL (≈ 0.322 µM) | 0.4 µg/mL (≈ 1.07 µM) | – | – | – | 25 µg/mL (≈ 67.2 µM) | – | 1.2 µg/mL (≈ 3.22 µM) | – | 0.05 µg/mL (≈ 0.134 µM) | 25 µg/mL (≈ 67.2 µM) | 0.25 µg/mL (≈ 0.672 µM) | 0.45 µg/mL (≈ 1.21 µM) | < 0.1 µg/mL | Active | Active | 0.9 µg/mL (≈ 2.42 µM)
